This is an account of results in ChEMBL document CHEMBL4311965, “Antimicrobial activity of amphipathic α,α-disubstituted β-amino amide derivatives against ESBL - CARBA producing multi-resistant bacteria; effect of halogenation, lipophilicity and cationic character” (Eur J Med Chem, 2019).

What all share (type): ADME
Data set [1] in a line: Drug metabolism in Sprague-Dawley rat liver microsomes assessed as CYP450-mediated deaminated form of N-(2-aminoethyl)-2-(aminomethyl)-3-(4-fluoro-1-naphthyl)-2-[(4-fluoro-1-naphthyl)methyl]propanamide metabolite formation incubated up to 3 hrs in presence of NADPH regenerating system by RP-HPLC-MS analysis. In outline:
(§1)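 Substrate at 1 µL of 100 µM aqueous stock in 100 mM potassium phosphate, pH 7.4, with NADPH regenerating system. Pooled male Sprague–Dawley rat liver microsomes (20 mg/mL stock) added, then incubated at 37 °C. Sampled at 0–180 min and quenched with cold methanol containing propranolol internal standard. Analysed by RP-HPLC–HRMS in positive ESI mode. Metabolites confirmed by HCD MS2. Triplicate incubations.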
Background: Microsomes from liver hold many membrane-bound enzymes, among them those of drug oxidation.

Data set [2] can be described thus: Drug metabolism in Sprague-Dawley rat liver microsomes assessed as CYP450-mediated N-(2-aminoethyl)-2-(aminomethyl)-2-[(4-fluoro-5,6-dihydroxy-5,6-dihydronaphthalen-1-yl)methyl]-3-(4-fluoro-1-naphthyl)propanamide formation incubated up to 3 hrs in presence of NADPH regenerating system by RP-HPLC-MS analysis. A digest of the protocol: as §1
A short description of data set [3]: Drug metabolism in Sprague-Dawley rat liver microsomes assessed as CYP450-mediated 4-[2-(aminomethyl)-3-[3,5-bis(trifluoromethyl)phenyl]-2-(4,5-dihydrooxazol-3-ium-2-yl)propyl]-2,6-bis(trifluoromethyl)phenol formation incubated up to 3 hrs in presence of NADPH regenerating system by RP-HPLC-MS analysis. A digest of the protocol: as §1
A short description of data set [4]: Drug metabolism in Sprague-Dawley rat liver microsomes assessed as CYP450-mediated N-(2-aminoethyl)-2-(aminomethyl)-2-[(3,5-bis(trifluoromethyl)phenyl)methyl]-3-(4-hydroxy-3,5-bis(trifluoromethyl)phenyl)propanamide formation incubated up to 3 hrs in presence of NADPH regenerating system by RP-HPLC-MS analysis. In outline:
as §1

On to `NCCNC(=O)C(CN)(Cc1ccc(F)c2ccccc12)Cc1ccc(F)c2ccccc12`, for which the Drug metabolism result in data set [1] and in data set [2] was “Metabolite_Detected” each time.

With `NCCNC(=O)C(CN)(Cc1cc(C(F)(F)F)cc(C(F)(F)F)c1)Cc1cc(C(F)(F)F)cc(C(F)(F)F)c1`, the Drug metabolism result in data set [3] and in data set [4] was “Metabolite_Notdetected” each time.
